Here are results for eight compounds from ChEMBL document CHEMBL1138754, “Synthesis of taxoids with improved cytotoxicity and solubility for use in tumor-specific delivery” (J Med Chem, 2004).

The structures appear in SMILES notation. Values after ≈ are worked out from the molar mass of the structure shown.

Data set [1] can be described thus: Solubility in 10% DMA (expressed as mean of 3 determinations). The class given is physicochemical. Particulars: read-out: S. In a few lines: (§1)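 200 μg of taxane was dissolved in 50 µL of organic solvent (DMA, DMSO or ethanol), then diluted to 500 µL (10% organic) with conjugation buffer: 0.1 M potassium phosphate, 1 mM EDTA, pH 6.5. The mixture was vortexed and centrifuged, and the taxane concentration in the supernatant was measured spectrophotometrically.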

A short description of data set [2]: Solubility in 10% Ethanol (expressed as mean of 3 determinations). Particulars: read-out: S. The class given is physicochemical. In short, it runs like this: as §1
In data set [3] the test system is MCF7. In words: In vitro inhibitory concentration that inhibits 50% of the growth of MCF-7 human breast cell carcinoma cell line after 72 hr of drug exposure. In kind it is functional, cell-based. Particulars: MCF7, 72 h.
A short description of data set [4]: Solubility in 10% DMSO(expressed as mean of 3 determinations). The class given is physicochemical. To be noted: read-out: S. In short, it runs like this:
as §1

Data set [5] has as its system A549. Nature of the data set: In vitro inhibitory concentration that inhibits 50% of the growth of A549 non small cell lung carcinoma cell line after 72 hr of drug exposure. In kind it is functional, cell-based. Particulars: Homo sapiens, A549, 72 h.
The subject of a further data set is Breast carcinoma cell. Nature of the data set: Inhibitory concentration that inhibits 50% of the growth of LCC6/P9 human breast cell carcinoma cell line after 72 hr of drug exposure. The class given is functional, cell-based.
The subject of a further data set is NCI/ADR-RES. Nature of the data set: Inhibitory concentration that inhibits 50% of the growth of NCI ADR RES human […] cell carcinoma cell line after 72 h of drug exposure. The class given is functional, cell-based.
Data set [6] in a line: Solubility in 10% DMA(expressed as mean of 3 determinations). In kind it is physicochemical. Particulars: read-out: S. In a few lines:
as §1

Data set [7] can be described thus: Inhibitory concentration that inhibits 50% of the growth of Namalwa Burkitts lymphoma cell carcinoma cell line after 72 hr of drug exposure. In kind it is functional, cell-based. Particulars: Homo sapiens.
Data set [8] can be described thus: Inhibitory concentration that inhibits 50% of the growth of Namalwa MDR Burkitts lymphoma MDR cell carcinoma cell line after 72 hr of drug exposure. The class given is functional, cell-based. To be noted: Homo sapiens.
The test system of the next data set is MDR. Nature of the data set: Inhibitory concentration that inhibits 50% of the growth of LGM MDR human breast cell carcinoma cell line after 72 hr of drug exposure. In kind it is functional, cell-based.
In data set [9] the test system is MCF7. Nature of the data set: Inhibitory concentration that inhibits 50% of the growth of MCF-7 human breast cell carcinoma cell line after 72 hr of drug exposure. (Table 3). In kind it is functional, cell-based. Particulars: MCF7, 72 h.
For data set [10], the system named is MCF7. Nature of the data set: In vitro inhibitory concentration that inhibits 50% of the growth of MCF-7 human breast cell carcinoma cell line after 72 hr of drug exposure. (IC50 based on 2 separate determinations). Particulars: MCF7, 72 h. In kind it is functional.
Data set [11] deals with A549. In words: In vitro inhibitory concentration that inhibits 50% of the growth of A549 non small cell lung carcinoma cell line after 72 hr of drug exposure. (IC50 based on 2 separate determinations). In kind it is functional. Particulars: Homo sapiens, A549, 72 h.
Data set [12] in a line: Solubility in 10% DMSO (expressed as mean of 3 determinations). The class given is physicochemical. To be noted: read-out: S. In short, it runs like this: as §1

What is called IC50 is the concentration needed to halve the response being measured. Read a high IC50 as weaker potency. `COc1ccc(OC)c(C(=O)O[C@H]2C3[C@](C)(C(=O)[C@H](O)C4=C(C)[C@@H](OC(=O)[C@H](O)[C@H](C=C(C)C)NC(=O)OC(C)(C)C)C[C@]2(O)C4(C)C)C(OC(=O)CCSSC)C[C@H]2OC[C@@]32OC(C)=O)c1` (stereo partly specified): the solubility in data set [1] was 10 µg/mL (≈ 10.2 µM); in data set [2], 2 µg/mL (≈ 2.04 µM); in data set [4], 4 µg/mL (≈ 4.08 µM). Besides, the results for the IC50 in the data set with MCF7 [3] and in the data set on A549 [5] were 0.07 nM and 0.13 nM, respectively.

As to `COc1ccc(OC)c(C(=O)O[C@H]2C3[C@](C)(C(=O)[C@H](OC(=O)CCSSC)C4=C(C)[C@@H](OC(=O)[C@H](O)[C@H](C=C(C)C)NC(=O)OC(C)(C)C)C[C@]2(O)C4(C)C)C(O)C[C@H]2OC[C@@]32OC(C)=O)c1` (stereo partly specified), the IC50 with Breast carcinoma cell was 1 nM; in the data set with NCI/ADR-RES it was 15 nM; in [7] it was 0.53 nM; in data set [8], 0.65 nM; in the data set on MDR, 4 nM; in the data set with MCF7 [9], 0.4 nM. Moreover, the IC50 in the data set on MCF7 [3] came out at 0.05 nM; in the data set on A549 [5], 0.09 nM. Besides, the solubility in [6] was found to be 8 µg/mL (≈ 8.16 µM); in data set [2] it was 10 µg/mL (≈ 10.2 µM); in [4] it was 14 µg/mL (≈ 14.3 µM).

Turning to `CSSCCC(=O)O[C@H]1C(=O)[C@]2(C)C(O)C[C@H]3OC[C@@]3(OC(C)=O)C2[C@H](OC(=O)c2ccccc2)[C@]2(O)C[C@H](OC(=O)[C@H](O)[C@H](C=C(C)C)NC(=O)OC(C)(C)C)C(C)=C1C2(C)C` (stereo partly specified), the concentration for half-maximal inhibition (IC50) with MCF7 [3] came to 1 nM; in the data set with A549 [5] it was 0.8 nM.

With `COc1ccc(OC)c(C(=O)O[C@H]2C3[C@](C)(C(=O)[C@H](OC(=O)CCOCCOCCOCCOCCSSC)C4=C(C)[C@@H](OC(=O)[C@H](O)[C@H](C=C(C)C)NC(=O)OC(C)(C)C)C[C@]2(O)C4(C)C)C(O)C[C@H]2OC[C@@]32OC(C)=O)c1` (stereo partly specified), the IC50 stood at 1.6 nM with Breast carcinoma cell; 19 nM in the data set on NCI/ADR-RES; 0.45 nM in data set [7]; 0.9 nM in data set [8]; 18 nM in the data set on MDR; 0.5 nM with MCF7 [9]. For the same compound, the IC50 came to 0.06 nM in the data set on MCF7 [3] and 0.29 nM with A549 [5]. Besides, the solubility turned out to be 79 µg/mL (≈ 68.3 µM) in data set [6], 55 µg/mL (≈ 47.6 µM) in data set [2] and 82 µg/mL (≈ 70.9 µM) in [4].

`CSSCCN1CCN(C(=O)O[C@H]2C(=O)[C@]3(C)C(O)C[C@H]4OC[C@@]4(OC(C)=O)C3[C@H](OC(=O)c3ccccc3)[C@]3(O)C[C@H](OC(=O)[C@H](O)[C@H](C=C(C)C)NC(=O)OC(C)(C)C)C(C)=C2C3(C)C)CC1` (stereo partly specified): the IC50 worked out at 1 nM in the data set on MCF7 [3] and 1.1 nM in the data set with A549 [5].

For `COc1ccc(OC)c(C(=O)O[C@H]2C3[C@](C)(C(=O)[C@H](OC(=O)CCOCCOCCOCCOCCOCCOCCOCCOCCOCCOCCSSC)C4=C(C)[C@@H](OC(=O)[C@H](O)[C@H](C=C(C)C)NC(=O)OC(C)(C)C)C[C@]2(O)C4(C)C)C(O)C[C@H]2OC[C@@]32OC(C)=O)c1` (stereo partly specified), the IC50 in the data set with MCF7 [10] was found to be 0.58 nM; in the data set on A549 [11], 1.1 nM. Moreover, the solubility in data set [1] stood at 97 µg/mL (≈ 68.3 µM); in [2] it was 127 µg/mL (≈ 89.4 µM); in data set [4], 110 µg/mL (≈ 77.4 µM).

Take `COc1ccc(OC)c(C(=O)O[C@H]2C3[C@](C)(C(=O)[C@H](OC(=O)N4CCN(CCSSC)CC4)C4=C(C)[C@@H](OC(=O)[C@H](O)[C@H](C=C(C)C)NC(=O)OC(C)(C)C)C[C@]2(O)C4(C)C)C(O)C[C@H]2OC[C@@]32OC(C)=O)c1` (stereo partly specified): the solubility in data set [1] was 26 µg/mL (≈ 24.4 µM); in data set [2], 32 µg/mL (≈ 30.1 µM); in data set [4] it was 26 µg/mL (≈ 24.4 µM). In addition, the half-inhibitory concentration (IC50) in the data set with MCF7 [3] came to 0.039 nM; in the data set with A549 [5], 0.3 nM.

On to `COc1ccc(OC)c(C(=O)O[C@H]2C3[C@](C)(C(=O)[C@H](O)C4=C(C)[C@@H](OC(=O)[C@H](O)[C@H](C=C(C)C)NC(=O)OC(C)(C)C)C[C@]2(O)C4(C)C)C(OC(=O)CCOCCOCCOCCOCCSSC)C[C@H]2OC[C@@]32OC(C)=O)c1` (stereo partly specified), for which the IC50 with MCF7 [10] stood at 0.32 nM; in the data set on A549 [11] it was 1 nM. Besides, the solubility in data set [12] stood at 17 µg/mL (≈ 14.7 µM); in [1], 11 µg/mL (≈ 9.51 µM); in data set [2], 13 µg/mL (≈ 11.2 µM).
